We go through three compounds from ChEMBL document CHEMBL5653631, “A Potent and Selective ULK1 Inhibitor Suppresses Autophagy and Sensitizes Cancer Cells to Nutrient Stress” (iScience, 2018).

For test [1], the target named is Dual specificity tyrosine-phosphorylation-regulated kinase 1A (Homo sapiens) (UniProt Q13627). In words: Inhibition of human recombinant DYRK1A at 15 nM related to control ULK1.
In test [2] the target is Ribosomal protein S6 kinase alpha-3 (Homo sapiens) (UniProt P51812). Nature of the test: Inhibition of human recombinant RSK2 at 15 nM in presence of ATP by radiometric assay relative to control.
In test [3] the target is Serine/threonine-protein kinase ATR (Homo sapiens) (UniProt Q13535). Nature of the test: Inhibition of human recombinant ATR at 40 nM in presence of ATP by radiometric assay relative to control. The method in brief:
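Panel of 327 recombinant human kinases, each assayed in vitro by radiometric activity assay in duplicate at a single inhibitor concentration per compound, chosen with reference to its ULK1 inhibition. Activity remaining was expressed as percent of vehicle control, and percent inhibition was calculated as 100 minus percent activity remaining.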

For test [4], the target named is 5'-AMP-activated protein kinase catalytic subunit alpha-1 (Homo sapiens) (UniProt Q13131). Nature of the test: Inhibition of human recombinant AMPKa1 at 40 nM related to control ULK1. In a few lines:
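Radiometric activity assays in a panel of 327 human recombinant kinases, each run in duplicate at one inhibitor concentration. Activity remaining is expressed as percent of vehicle control, and percent inhibition is calculated as 100% minus percent activity remaining.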

In test [5] the target is T1, Serine/threonine-protein kinase TAO3 (Homo sapiens) (UniProt Q9H2K8).
T1 sequence (whole entry): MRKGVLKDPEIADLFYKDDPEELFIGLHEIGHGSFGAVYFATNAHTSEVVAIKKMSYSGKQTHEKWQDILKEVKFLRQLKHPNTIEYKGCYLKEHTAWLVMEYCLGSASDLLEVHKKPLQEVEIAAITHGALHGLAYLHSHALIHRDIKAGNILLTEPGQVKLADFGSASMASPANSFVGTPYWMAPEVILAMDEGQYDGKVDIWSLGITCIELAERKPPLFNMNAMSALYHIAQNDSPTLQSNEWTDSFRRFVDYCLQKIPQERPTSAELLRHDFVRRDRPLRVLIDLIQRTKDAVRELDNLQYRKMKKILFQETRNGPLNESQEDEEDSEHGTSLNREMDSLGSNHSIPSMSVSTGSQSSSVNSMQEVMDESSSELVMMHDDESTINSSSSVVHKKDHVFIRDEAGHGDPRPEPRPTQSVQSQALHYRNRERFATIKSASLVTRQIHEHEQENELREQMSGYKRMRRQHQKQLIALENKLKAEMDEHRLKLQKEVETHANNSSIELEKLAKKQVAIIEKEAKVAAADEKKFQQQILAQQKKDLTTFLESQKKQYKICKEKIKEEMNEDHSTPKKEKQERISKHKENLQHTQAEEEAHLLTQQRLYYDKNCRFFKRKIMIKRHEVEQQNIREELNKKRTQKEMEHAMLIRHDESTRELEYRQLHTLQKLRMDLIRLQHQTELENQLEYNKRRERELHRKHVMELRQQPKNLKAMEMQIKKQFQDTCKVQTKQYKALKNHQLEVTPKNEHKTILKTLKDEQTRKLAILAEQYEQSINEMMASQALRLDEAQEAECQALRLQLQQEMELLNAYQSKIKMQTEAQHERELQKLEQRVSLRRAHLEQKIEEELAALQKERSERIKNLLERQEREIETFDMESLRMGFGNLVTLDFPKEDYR
Nature of the test: Inhibition of human recombinant TAO3 at 40 nM in presence of ATP by radiometric assay relative to control.

Test [6] deals with T2, Ephrin type-B receptor 3 (Homo sapiens) (UniProt P54753).
T2 sequence (whole entry): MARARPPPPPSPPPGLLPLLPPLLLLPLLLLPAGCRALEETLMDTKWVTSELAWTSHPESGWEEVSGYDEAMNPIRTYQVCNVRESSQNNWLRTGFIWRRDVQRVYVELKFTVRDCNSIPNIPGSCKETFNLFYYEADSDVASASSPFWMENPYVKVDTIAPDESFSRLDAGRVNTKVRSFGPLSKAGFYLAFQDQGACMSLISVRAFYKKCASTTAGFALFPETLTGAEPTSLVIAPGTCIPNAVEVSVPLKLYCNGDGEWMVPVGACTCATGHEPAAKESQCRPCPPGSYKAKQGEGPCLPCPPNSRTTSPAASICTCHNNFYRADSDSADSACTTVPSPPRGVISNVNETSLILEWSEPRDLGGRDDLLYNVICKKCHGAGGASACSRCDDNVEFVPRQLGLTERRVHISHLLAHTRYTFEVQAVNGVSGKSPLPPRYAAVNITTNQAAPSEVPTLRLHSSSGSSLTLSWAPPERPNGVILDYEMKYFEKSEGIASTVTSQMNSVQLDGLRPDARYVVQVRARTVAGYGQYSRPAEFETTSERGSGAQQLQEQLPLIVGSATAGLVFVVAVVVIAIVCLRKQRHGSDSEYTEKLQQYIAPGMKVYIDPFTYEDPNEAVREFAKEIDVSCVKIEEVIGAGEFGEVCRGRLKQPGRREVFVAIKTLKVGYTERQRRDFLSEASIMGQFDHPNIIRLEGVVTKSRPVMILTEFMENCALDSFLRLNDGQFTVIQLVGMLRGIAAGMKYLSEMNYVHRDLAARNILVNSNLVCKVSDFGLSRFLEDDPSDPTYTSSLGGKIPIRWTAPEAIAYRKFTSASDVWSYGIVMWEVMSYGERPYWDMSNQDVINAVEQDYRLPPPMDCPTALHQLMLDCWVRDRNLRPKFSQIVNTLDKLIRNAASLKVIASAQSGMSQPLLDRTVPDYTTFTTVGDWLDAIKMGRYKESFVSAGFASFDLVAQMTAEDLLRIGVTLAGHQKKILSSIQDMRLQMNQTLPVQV
In words: Inhibition of human recombinant EphB3 at 40 nM in presence of ATP by radiometric assay relative to control.

In test [7] the target is Tau-tubulin kinase 1 (Homo sapiens) (UniProt Q5TCY1). In words: Inhibition of human recombinant TTBK1 at 40 nM related to control ULK1.
In test [8] the target is Mitogen-activated protein kinase kinase kinase kinase 4 (Homo sapiens) (UniProt O95819). Nature of the test: Inhibition of human recombinant HGK at 40 nM in presence of ATP by radiometric assay relative to control.
In test [9] the target is Calcium/calmodulin-dependent protein kinase type 1 (Homo sapiens) (UniProt Q14012). Nature of the test: Inhibition of human recombinant CaMK1a at 40 nM related to control ULK1.
The target in test [10] is Receptor tyrosine-protein kinase erbB-2 (Homo sapiens) (UniProt P04626). Nature of the test: Inhibition of human recombinant ErbB2 at 500 nM in presence of ATP by radiometric assay relative to control.
Test [11] deals with Protein kinase C eta type (Homo sapiens) (UniProt P24723). Nature of the test: Inhibition of human recombinant PKCH at 500 nM in presence of ATP by radiometric assay relative to control.
Test [12] addresses Receptor-type tyrosine-protein kinase FLT3 (Homo sapiens) (UniProt P36888). In words: Inhibition of human recombinant FLT3 at 500 nM in presence of ATP by radiometric assay relative to control.

Protein kinase C eta type (Homo sapiens), sequence (P24723 whole entry): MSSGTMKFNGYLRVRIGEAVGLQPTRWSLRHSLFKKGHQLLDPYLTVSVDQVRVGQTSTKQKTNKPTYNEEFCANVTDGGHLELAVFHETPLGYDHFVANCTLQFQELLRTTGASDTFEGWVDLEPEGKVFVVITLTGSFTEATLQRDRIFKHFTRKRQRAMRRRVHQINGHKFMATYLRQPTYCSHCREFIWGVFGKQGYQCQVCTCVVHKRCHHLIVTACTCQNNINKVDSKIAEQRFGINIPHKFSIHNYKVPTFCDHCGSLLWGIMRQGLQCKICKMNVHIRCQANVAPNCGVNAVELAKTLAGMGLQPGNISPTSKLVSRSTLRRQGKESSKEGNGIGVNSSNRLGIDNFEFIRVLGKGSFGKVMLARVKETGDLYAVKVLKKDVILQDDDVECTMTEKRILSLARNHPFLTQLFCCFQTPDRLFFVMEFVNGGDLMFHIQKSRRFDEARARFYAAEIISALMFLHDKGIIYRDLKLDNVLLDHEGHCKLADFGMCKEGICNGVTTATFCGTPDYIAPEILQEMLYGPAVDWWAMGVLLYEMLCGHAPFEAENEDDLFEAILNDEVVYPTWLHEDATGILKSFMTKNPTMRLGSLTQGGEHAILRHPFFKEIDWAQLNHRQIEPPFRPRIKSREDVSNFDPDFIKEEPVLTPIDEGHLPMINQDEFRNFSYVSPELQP
Calcium/calmodulin-dependent protein kinase type 1 (Homo sapiens), sequence (Q14012 whole entry, looked up): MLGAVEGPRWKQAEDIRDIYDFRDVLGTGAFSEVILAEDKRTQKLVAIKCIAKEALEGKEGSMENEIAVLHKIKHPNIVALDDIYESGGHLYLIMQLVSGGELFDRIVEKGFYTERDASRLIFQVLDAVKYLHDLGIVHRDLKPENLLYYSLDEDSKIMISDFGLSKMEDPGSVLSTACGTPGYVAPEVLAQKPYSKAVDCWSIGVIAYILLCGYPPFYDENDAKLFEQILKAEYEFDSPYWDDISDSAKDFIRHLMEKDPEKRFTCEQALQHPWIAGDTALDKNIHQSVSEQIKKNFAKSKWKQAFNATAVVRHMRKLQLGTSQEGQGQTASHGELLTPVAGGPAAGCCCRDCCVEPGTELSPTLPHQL
Receptor-type tyrosine-protein kinase FLT3 (Homo sapiens), sequence (P36888 whole entry): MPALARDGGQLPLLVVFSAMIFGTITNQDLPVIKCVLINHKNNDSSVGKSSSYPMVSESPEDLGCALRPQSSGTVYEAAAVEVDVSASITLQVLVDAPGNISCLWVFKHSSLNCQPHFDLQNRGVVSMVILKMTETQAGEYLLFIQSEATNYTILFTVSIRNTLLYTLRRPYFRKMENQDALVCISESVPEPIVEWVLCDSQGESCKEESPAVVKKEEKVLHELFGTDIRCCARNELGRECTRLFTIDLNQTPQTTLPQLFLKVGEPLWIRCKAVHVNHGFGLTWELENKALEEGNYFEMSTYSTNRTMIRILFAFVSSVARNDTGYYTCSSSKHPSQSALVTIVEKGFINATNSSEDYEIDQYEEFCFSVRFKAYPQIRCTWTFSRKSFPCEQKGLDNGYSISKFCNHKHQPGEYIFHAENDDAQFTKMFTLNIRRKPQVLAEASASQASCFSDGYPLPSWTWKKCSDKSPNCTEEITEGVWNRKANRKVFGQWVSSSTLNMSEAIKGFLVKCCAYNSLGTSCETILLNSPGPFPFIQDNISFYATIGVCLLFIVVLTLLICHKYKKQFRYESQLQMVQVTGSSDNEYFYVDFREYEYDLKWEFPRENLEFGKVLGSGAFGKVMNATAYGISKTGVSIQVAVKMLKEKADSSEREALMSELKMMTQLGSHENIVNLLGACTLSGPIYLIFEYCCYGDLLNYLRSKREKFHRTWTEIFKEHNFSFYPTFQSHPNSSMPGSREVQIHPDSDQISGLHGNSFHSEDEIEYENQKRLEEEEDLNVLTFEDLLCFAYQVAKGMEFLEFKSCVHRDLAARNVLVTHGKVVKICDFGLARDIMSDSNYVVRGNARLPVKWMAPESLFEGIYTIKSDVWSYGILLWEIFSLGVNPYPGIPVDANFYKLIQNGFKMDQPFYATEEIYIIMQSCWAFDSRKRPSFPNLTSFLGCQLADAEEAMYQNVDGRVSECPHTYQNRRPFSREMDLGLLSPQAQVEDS
5'-AMP-activated protein kinase catalytic subunit alpha-1 (Homo sapiens), sequence (Q13131 whole entry, looked up): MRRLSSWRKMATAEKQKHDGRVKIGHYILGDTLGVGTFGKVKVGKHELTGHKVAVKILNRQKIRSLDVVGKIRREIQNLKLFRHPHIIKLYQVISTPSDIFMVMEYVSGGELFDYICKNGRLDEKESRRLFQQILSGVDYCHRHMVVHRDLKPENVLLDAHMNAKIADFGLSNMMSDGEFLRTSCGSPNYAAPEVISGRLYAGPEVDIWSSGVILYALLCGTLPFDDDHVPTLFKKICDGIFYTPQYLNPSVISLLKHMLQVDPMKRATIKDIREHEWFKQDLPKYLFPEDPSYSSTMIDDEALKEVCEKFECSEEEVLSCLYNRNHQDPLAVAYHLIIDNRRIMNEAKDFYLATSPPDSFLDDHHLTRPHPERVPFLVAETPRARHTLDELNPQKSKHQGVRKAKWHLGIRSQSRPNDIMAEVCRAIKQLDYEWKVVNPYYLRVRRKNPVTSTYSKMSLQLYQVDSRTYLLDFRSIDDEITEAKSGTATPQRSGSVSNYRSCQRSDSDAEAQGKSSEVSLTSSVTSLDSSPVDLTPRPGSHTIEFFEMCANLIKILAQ
Receptor tyrosine-protein kinase erbB-2 (Homo sapiens), sequence (P04626 whole entry): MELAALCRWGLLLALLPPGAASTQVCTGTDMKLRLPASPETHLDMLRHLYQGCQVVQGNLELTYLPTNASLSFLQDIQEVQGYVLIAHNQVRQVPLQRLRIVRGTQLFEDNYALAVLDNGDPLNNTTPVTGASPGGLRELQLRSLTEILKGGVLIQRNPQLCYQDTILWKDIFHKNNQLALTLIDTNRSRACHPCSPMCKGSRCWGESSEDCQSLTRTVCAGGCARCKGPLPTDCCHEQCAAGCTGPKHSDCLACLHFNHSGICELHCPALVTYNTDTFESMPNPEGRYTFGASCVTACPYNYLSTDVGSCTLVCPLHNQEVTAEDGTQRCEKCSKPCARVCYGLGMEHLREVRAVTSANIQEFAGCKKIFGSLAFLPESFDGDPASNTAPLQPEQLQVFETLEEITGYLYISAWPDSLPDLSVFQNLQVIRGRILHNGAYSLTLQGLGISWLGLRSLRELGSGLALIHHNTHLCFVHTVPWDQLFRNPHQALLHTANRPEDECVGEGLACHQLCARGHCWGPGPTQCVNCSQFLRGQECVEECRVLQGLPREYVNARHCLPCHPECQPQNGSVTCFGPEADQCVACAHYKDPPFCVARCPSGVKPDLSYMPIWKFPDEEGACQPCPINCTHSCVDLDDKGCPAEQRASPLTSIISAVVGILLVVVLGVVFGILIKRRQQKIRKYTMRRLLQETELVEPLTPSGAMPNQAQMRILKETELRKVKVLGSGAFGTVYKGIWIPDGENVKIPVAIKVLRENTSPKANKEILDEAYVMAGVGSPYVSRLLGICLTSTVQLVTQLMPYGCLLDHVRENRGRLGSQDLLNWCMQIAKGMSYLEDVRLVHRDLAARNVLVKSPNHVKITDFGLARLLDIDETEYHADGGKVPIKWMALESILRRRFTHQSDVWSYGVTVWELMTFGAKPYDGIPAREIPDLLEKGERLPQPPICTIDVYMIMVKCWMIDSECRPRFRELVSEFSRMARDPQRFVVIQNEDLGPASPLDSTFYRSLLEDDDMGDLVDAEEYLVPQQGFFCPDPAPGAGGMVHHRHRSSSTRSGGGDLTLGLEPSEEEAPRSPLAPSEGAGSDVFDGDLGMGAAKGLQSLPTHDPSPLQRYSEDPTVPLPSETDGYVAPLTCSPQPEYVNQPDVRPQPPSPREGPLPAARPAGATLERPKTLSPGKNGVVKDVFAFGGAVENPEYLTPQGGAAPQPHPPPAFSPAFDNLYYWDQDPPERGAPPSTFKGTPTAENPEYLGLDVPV
Ribosomal protein S6 kinase alpha-3 (Homo sapiens), sequence (P51812 whole entry): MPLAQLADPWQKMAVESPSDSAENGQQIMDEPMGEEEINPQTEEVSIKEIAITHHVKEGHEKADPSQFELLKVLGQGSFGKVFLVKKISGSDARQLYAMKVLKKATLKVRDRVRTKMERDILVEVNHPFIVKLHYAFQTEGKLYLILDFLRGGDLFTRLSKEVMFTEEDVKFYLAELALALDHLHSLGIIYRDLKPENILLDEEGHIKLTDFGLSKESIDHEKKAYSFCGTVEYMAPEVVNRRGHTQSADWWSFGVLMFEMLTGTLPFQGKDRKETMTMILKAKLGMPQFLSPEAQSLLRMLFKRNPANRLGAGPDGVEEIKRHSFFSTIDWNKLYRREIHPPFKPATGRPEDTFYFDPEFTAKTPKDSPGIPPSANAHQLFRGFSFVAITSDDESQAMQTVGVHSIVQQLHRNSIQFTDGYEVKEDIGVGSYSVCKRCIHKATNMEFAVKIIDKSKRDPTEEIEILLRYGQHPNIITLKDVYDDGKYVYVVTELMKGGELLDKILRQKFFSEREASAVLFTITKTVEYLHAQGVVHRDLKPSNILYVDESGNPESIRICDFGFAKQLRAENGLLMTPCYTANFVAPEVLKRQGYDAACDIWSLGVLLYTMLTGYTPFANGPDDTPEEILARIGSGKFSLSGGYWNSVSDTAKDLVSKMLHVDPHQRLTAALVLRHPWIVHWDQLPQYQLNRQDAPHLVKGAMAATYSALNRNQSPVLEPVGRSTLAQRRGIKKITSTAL

Consider `CC(C)[C@H](NC(=O)c1cc(-c2cnn3cc(-c4ccc(OCCN5CCCCC5)cc4)cnc23)cs1)C(F)(F)F`, for which the fold change (FC) in test [1] was 0.83. For the same compound, the inhibition in [2] is 0%.

For `O=C(N[C@@H](C1CC1)C(F)(F)F)c1cc(-c2cnn3cc(-c4ccc(F)cc4)cnc23)cs1`, the inhibition in test [3], in [5], in [6] and in test [8] was 0% in each case. For the same compound, the results for the fold change (FC) in test [4], in test [7] and in test [9] were 0.11, 0 and 0, respectively.

With `CNC(=O)c1ccccc1Oc1nc(Nc2cc(OC)c(OC)c(OC)c2)ncc1Br`, the inhibition worked out at 0% in test [10], 7% in test [11] and 57% in test [12].
